{"data": "Measurements collected from several papers", "organism": "Mycobacterium tuberculosis", "observed": "microbial growth"}
{"Structure (SMILES)": "CCOC(=O)C1=C(C)NC(=NNS(=O)(=O)c2ccccc2)NC1c1cn(-c2ccccc2)nc1-c1ccccc1 (centres unmarked)", "method": "resazurin", "strain": "H37RV", "measurement": "MIC", "result": "44.6 to 45.8 µM"}
{"Structure (SMILES)": "NNC(=O)c1ccncc1", "method": "resazurin", "strain": "H37RV", "tested at": "0.212 µM", "measurement": "inhibition", "result": "44%"}
{"Structure (SMILES)": "CCCCOc1ccc2nc3ccc(=O)cc-3oc2c1", "time": "7 days", "measurement": "MIC90", "result": "≤ 10 µM"}
{"Structure (SMILES)": "O=C1c2ccccc2NC(c2cc([N+](=O)[O-])ccc2O)N1/N=C/c1cc([N+](=O)[O-])ccc1O (centres unmarked)", "strain": "ATCC25177 H37RA", "time": "14 days", "measurement": "MIC", "result": "64 µg/mL"}
{"Structure (SMILES)": "CC[C@@H](CO)NCCN[C@@H](CC)CO", "method": "resazurin", "strain": "H37RV", "measurement": "MIC", "result": "7.64 µM"}
{"Structure (SMILES)": "CSCOc1ccc2nc3ccc(=O)cc-3oc2c1", "time": "7 days", "measurement": "MIC90", "result": "47 µM"}
{"Structure (SMILES)": "COc1c(N2CC3CCCNC3C2)c(F)cc2c(=O)c(C(=O)OCc3cnc([N+](=O)[O-])s3)cn(C3CC3)c12 (centres unmarked)", "strain": "H37RV", "measurement": "MIC", "result": "0.25 µM"}
{"Structure (SMILES)": "CCOC(=O)C1=C(C)NC(=O)NC1c1ccc([N+](=O)[O-])o1 (centres unmarked)", "method": "resazurin", "strain": "H37RV", "measurement": "MIC", "result": "20.1 µM"}
{"Structure (SMILES)": "COc1c(N2CC3CCCN(C(=O)OCc4ccc([N+](=O)[O-])cc4)C3C2)c(F)cc2c(=O)c(C(=O)O)cn(C3CC3)c12 (centres unmarked)", "strain": "H37RV", "measurement": "MIC", "result": "> 8 µM"}
{"Structure (SMILES)": "CC(=O)OCOc1ccc2nc3ccc(=O)cc-3oc2c1", "time": "7 days", "measurement": "MIC90", "result": "34 µM"}
{"Structure (SMILES)": "CN[C@@H]1[C@H](O)[C@H](NC)[C@H]2O[C@@]3(O)C(=O)C[C@@H](C)O[C@H]3O[C@@H]2[C@H]1O", "method": "broth dilution", "strain": "H37RV", "time": "7 days", "measurement": "MIC", "result": "100 µg/mL"}
{"Structure (SMILES)": "CCOC(=O)C1=C(C)NC(=S)NC1c1cn(-c2ccccc2)nc1-c1ccccc1 (centres unmarked)", "method": "resazurin", "strain": "H37RV", "measurement": "MIC", "result": "59.7 µM"}
{"Structure (SMILES)": "CC(C)/N=c1\\cc2n(-c3ccc(Cl)cc3)c3ccccc3nc-2cc1Nc1ccc(Cl)cc1", "time": "7 days", "measurement": "MIC90", "result": "0.39 µM"}
{"Structure (SMILES)": "O=C(O)c1cn(C2CC2)c2cc(N3CCNCC3)c(F)cc2c1=O", "strain": "ATCC25177 H37RA", "time": "14 days", "measurement": "MIC", "result": "16 µg/mL"}
